Measured values pooled from the literature.
Protocols differ between the studies behind these lines.
Observed: metabolic stability
Species: rat

Structure (SMILES) | medium | concentration | pH | half-life [min]
C=CCn1c(=O)c2cnc(Nc3ccc(N4CCN(C)CC4)cc3)nc2n1-c1ccc2c(n1)[C@@](O)(CC)CC2 | hepatocytes |  |  | 175
N#Cc1ccc(C[C@H](Nc2nnc(-c3ccc(F)cc3)s2)C(=O)N2CCc3ccccc32)cc1 | liver microsomes | 10 µM | pH 7.4 | 19.3
O=C1c2ccccc2C(=O)N1CCCN1CCN(C(c2ccc(F)cc2)c2ccc(F)cc2)CC1 | liver microsomes | 100 ng/mL |  | 3.9
COc1ccc(Cn2cc(CO[C@@H]3O[C@H]4[C@H](OC[C@H]4O)[C@H]3O)nn2)cc1 | liver microsomes |  |  | 120
NCc1ccc(-c2nn(Cc3ccncc3)c3ccccc23)o1 | liver microsomes | 1 µM | pH 7.4 | ~17
Cc1[nH]c(C)c(S(=O)(=O)Nc2ccc(C(F)(F)F)c(Cl)c2)c1C(=O)N1CCC(F)(F)C1 | liver microsomes |  |  | 8
O=C1CCC(N2Cc3cc(C4CCN(Cc5ccccc5)CC4)ccc3C2=O)C(=O)N1 (centres unmarked) | liver microsomes | 1 µM |  | > 60
NCc1ccc(-c2nn(Cc3ccccc3)c3ccccc23)o1 | liver microsomes | 1 µM | pH 7.4 | > 30
N#Cc1ccc(C[C@H](Nc2c(Nc3ccc(F)cc3)c(=O)c2=O)C(=O)N2CCc3ccccc32)cc1 | liver microsomes | 10 µM | pH 7.4 | 20
OCc1ccc(-c2nn(Cc3ccncc3)c3ccccc23)o1 | liver microsomes | 1 µM | pH 7.4 | 12
N#Cc1ccc(C[C@H](Nc2c(Nc3ccc(Br)cc3)c(=O)c2=O)C(=O)N2CCc3ccccc32)cc1 | liver microsomes | 10 µM | pH 7.4 | 38
Cc1[nH]c(C)c(S(=O)(=O)Nc2ccc(C(F)(F)F)c(Cl)c2)c1C(=O)N(C)C | liver microsomes |  |  | 5.7
N#Cc1ccc(C[C@H](Nc2ncc(-c3ccc(F)cc3)o2)C(=O)N2CCc3ccccc32)cc1 | liver microsomes | 10 µM | pH 7.4 | 43
COc1ccccc1Cn1nc(-c2ccc(CO)o2)c2ccccc21 | liver microsomes | 1 µM | pH 7.4 | 2
